Source: ChEMBL document CHEMBL4765302, “Design, synthesis and biological evaluation of novel histone deacetylase1/2 (HDAC1/2) and cyclin-dependent Kinase2 (CDK2) dual inhibitors against malignant cancer” (Eur J Med Chem, 2020)
Activity calls are given as the source filed them. No cut-off for these calls is given here.

How the values were obtained:
A-375 [1] = assay: Induction of apoptosis in human A-375 cells assessed as late apoptotic cells at 2 uM incubated for 48 hrs by annexin V-FITC and PI staining based flow cytometry (reference value: 2.24 %); type: functional
HCT-116 [2] = assay: Induction of apoptosis in human HCT-116 cells assessed as necrotic cells at 2 uM incubated for 48 hrs by annexin V-FITC and PI staining based flow cytometry (reference value: 0.124 %); type: functional
Histone deacetylase 2 = Histone deacetylase 2 (Homo sapiens, UniProt Q92769); assay: Inhibition of recombinant human HDAC2 using FLUOR-DE-LYS-Green as substrate incubated for 10 mins followed by substrate addition and measured after 30 mins by fluorescence based assay
Method in brief: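 IC50 values reported as means of at least two separate determinations, expressed as mean ±SD.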

A-375 [3] = assay: Induction of apoptosis in human A-375 cells assessed as necrotic cells at 1 uM incubated for 48 hrs by annexin V-FITC and PI staining based flow cytometry (reference value: 0.139 %); type: functional
A-375 [4] = assay: Antiproliferative activity against human A-375 cells assessed as reduction in cell growth incubated for 72 hrs by CCK-8 assay; type: functional, cell-based; settings: A-375, 72 h
Method in brief: (§1)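 IC50 by CCK-8 assay across five solid-tumour lines (HCT116, HepG2, H460, HeLa, A375). Run only for compounds chosen after the single-concentration screen, with CS055 and roscovitine as references.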

A-375 [5] = assay: Induction of apoptosis in human A-375 cells assessed as early apoptotic cells at 2 uM incubated for 48 hrs by annexin V-FITC and PI staining based flow cytometry (reference value: 1.34 %); type: functional
HCT-116 [6] = assay: Induction of apoptosis in human HCT-116 cells assessed as necrotic cells at 0.5 uM incubated for 48 hrs by annexin V-FITC and PI staining based flow cytometry (reference value: 0.124 %); type: functional
A-375 [7] = assay: Induction of apoptosis in human A-375 cells assessed as late apoptotic cells at 0.5 uM incubated for 48 hrs by annexin V-FITC and PI staining based flow cytometry (reference value: 2.24 %); type: functional
A-375 [8] = assay: Inhibition of HDAC in human A-375 cells assessed as increase the acetylation of histone H3 at 1 uM incubated for 12 hrs by DAPI and immunofluorescence staining based confocal microscopic analysis; type: cell-based
NCI-H460 [9] = assay: Induction of apoptosis in human NCI-H460 cells assessed as late apoptotic cells at 1 uM incubated for 48 hrs by annexin V-FITC and PI staining based flow cytometry (reference value: 6.11 %); type: functional
HCT-116 [10] = assay: Induction of apoptosis in human HCT-116 cells assessed as early apoptotic cells at 2 uM incubated for 48 hrs by annexin V-FITC and PI staining based flow cytometry (reference value: 4.14 %); type: functional
[11] = AUC (0 to t) in ICR mouse at 20 mg/kg, ip measured upto 24 hrs by LC-MS/MS analysis; settings: in vivo
HeLa [12] = assay: Induction of apoptosis in human HeLa cells assessed as late apoptotic cells at 0.5 uM incubated for 48 hrs by annexin V-FITC and PI staining based flow cytometry (reference value: 0.870 %); type: functional
HepG2 = assay: Antiproliferative activity against human HepG2 cells assessed as reduction in cell growth at 8 uM incubated for 72 hrs by CCK-8 assay relative to control; type: functional
HCT-116 [13] = assay: Induction of apoptosis in human HCT-116 cells assessed as late apoptotic cells at 0.5 uM incubated for 48 hrs by annexin V-FITC and PI staining based flow cytometry (reference value: 1.88 %); type: functional
HCT-116 [14] = assay: Induction of cell cycle arrest in human HCT-116 cells assessed as reduction in G0/G1 phase at 0.5 to 2 uM incubated for 24 hrs by PI staining based flow cytometry; type: functional; settings: dose 0.5-2 µM
Method in brief: (§2)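 Treatment at 2, 1 and 0.5 μM for 24 h, alongside CS055 and roscovitine, against a DMSO (0.1 %) blank. Cells then stained with propidium iodide and analyzed by flow cytometry.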

A-375 [15] = assay: Induction of cell cycle arrest in human A-375 cells assessed as reduction in G0/G1 phase at 0.5 to 2 uM incubated for 24 hrs by PI staining based flow cytometry; type: functional; settings: dose 0.5-2 µM; method in brief: as §2
A-375 [16] = assay: Induction of ROS accumulation in human A-375 cells at 1 uM incubated for 24 hrs by DCFH-DA staining based confocal microscopic analysis; type: functional, cell-based
Method in brief: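 A375 cells treated at 1 µM or with DMSO blank for 24 h. Intracellular ROS detected with the fluorescent dye DCFH-DA.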

HeLa [17] = assay: Induction of apoptosis in human HeLa cells assessed as early apoptotic cells at 2 uM incubated for 48 hrs by annexin V-FITC and PI staining based flow cytometry (reference value: 0.528 %); type: functional
NCI-H460 [18] = assay: Induction of apoptosis in human NCI-H460 cells assessed as early apoptotic cells at 0.5 uM incubated for 48 hrs by annexin V-FITC and PI staining based flow cytometry (reference value: 2.88 %); type: functional
HCT-116 [19] = assay: Induction of apoptosis in human HCT-116 cells assessed as viable cells at 0.5 uM incubated for 48 hrs by annexin V-FITC and PI staining based flow cytometry (reference value: 93.9 %); type: functional; settings: read-out: Activity
Histone deacetylase 1 = Histone deacetylase 1 (Homo sapiens, UniProt Q13547); assay: Potency index, ratio of IC50 of CS055 to IC50 of compound for inhibition of recombinant human HDAC1 using […] as substrate incubated for 10 mins followed by substrate addition and measured after 30 mins by fluorescence based assay
HeLa [20] = assay: Antiproliferative activity against human HeLa cells assessed as reduction in cell growth incubated for 72 hrs by CCK-8 assay; type: functional, cell-based; method in brief: as §1
HCT-116 [21] = assay: Induction of apoptosis in human HCT-116 cells assessed as early apoptotic cells at 1 uM incubated for 48 hrs by annexin V-FITC and PI staining based flow cytometry (reference value: 4.14 %); type: functional
NCI-H460 [22] = assay: Antiproliferative activity against human NCI-H460 cells assessed as reduction in cell growth incubated for 72 hrs by CCK-8 assay; type: functional, cell-based; settings: NCI-H460, 72 h; method in brief: as §1
HeLa [23] = assay: Induction of apoptosis in human HeLa cells assessed as early apoptotic cells at 1 uM incubated for 48 hrs by annexin V-FITC and PI staining based flow cytometry (reference value: 0.528 %); type: functional
HeLa [24] = assay: Induction of cell cycle arrest in human HeLa cells assessed as reduction in G0/G1 phase at 0.5 to 2 uM incubated for 24 hrs by PI staining based flow cytometry; type: functional; settings: dose 0.5-2 µM; method in brief: as §2
A-375 [25] = assay: Induction of apoptosis in human A-375 cells assessed as early apoptotic cells at 0.5 uM incubated for 48 hrs by annexin V-FITC and PI staining based flow cytometry (reference value: 1.34 %); type: functional
HeLa [26] = assay: Induction of apoptosis in human HeLa cells assessed as apoptosis rate at 2 uM incubated for 48 hrs by annexin V-FITC and PI staining based flow cytometry relative to control; type: functional

Chain of Histone deacetylase 2 (Q92769 whole entry): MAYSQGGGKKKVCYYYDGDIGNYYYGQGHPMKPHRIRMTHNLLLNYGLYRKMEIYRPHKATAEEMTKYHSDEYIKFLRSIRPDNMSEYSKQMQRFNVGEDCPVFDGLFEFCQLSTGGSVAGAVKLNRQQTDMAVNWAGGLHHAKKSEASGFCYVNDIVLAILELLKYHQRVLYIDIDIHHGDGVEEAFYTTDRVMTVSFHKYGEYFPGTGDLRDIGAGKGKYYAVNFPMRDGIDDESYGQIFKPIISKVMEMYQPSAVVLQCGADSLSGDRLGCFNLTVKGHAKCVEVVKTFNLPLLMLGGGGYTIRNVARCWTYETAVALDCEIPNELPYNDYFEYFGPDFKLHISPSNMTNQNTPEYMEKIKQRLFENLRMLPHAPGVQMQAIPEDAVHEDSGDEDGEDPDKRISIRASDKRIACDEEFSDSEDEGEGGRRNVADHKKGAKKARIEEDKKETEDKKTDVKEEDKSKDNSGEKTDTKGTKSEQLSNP
Chain of Histone deacetylase 1 (Q13547 whole entry): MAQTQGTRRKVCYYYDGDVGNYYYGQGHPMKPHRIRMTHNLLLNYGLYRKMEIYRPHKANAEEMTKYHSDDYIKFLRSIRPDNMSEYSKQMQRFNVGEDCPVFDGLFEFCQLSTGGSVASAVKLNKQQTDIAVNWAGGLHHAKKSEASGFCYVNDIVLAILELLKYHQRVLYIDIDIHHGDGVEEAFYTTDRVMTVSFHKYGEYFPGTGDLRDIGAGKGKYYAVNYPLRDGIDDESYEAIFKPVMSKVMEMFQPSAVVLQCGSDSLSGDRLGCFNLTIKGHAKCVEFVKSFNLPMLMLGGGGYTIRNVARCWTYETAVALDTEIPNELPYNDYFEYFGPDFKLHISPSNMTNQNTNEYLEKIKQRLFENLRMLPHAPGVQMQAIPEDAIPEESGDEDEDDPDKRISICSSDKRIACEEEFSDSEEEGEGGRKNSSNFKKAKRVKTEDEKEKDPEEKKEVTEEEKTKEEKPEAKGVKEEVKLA

- IC50 (Histone deacetylase 2): 0.0231 µM
- IC50 (A-375 [4]): 0.47 µM
- AUC(0-t) at 24 h [11]: 7.24 µg·h/mL
- Ratio IC50 (Histone deacetylase 1): 3
- IC50 (HeLa [20]): 1.05 µM
- IC50 (NCI-H460 [22]): 1.59 µM
Structure (SMILES): Cc1ccc(Nc2nc(Cl)nc3c2ncn3Cc2ccc(C(=O)Nc3ccccc3N)cc2)cc1
- Activity (A-375 [1]): 84.8%
- Activity (HCT-116 [2]): 0.639%
- Activity (A-375 [3]): 0.566%
- Activity (A-375 [5]): 7.19%
- Activity (HCT-116 [6]): 1.37%
- Activity (A-375 [7]): 72.2%
- inhibition (A-375 [8]): Active
- Activity (NCI-H460 [9]): 17.5%
- Activity (HCT-116 [10]): 76.2%
- Activity (HeLa [12]): 5.47%
- inhibition at 8 µM (HepG2): 82%
- Activity (HCT-116 [13]): 16.6%
- Activity (HCT-116 [14]): Active
- Activity (A-375 [15]): Active
- Activity (A-375 [16]): Active
- Activity (HeLa [17]): 8.26%
- Activity (NCI-H460 [18]): 6.74%
- viability at 0.5 µM (HCT-116 [19]): 21.3%
- Activity (HCT-116 [21]): 72.1%
- Activity (HeLa [23]): 5.85%
- Activity (HeLa [24]): Active
- Activity (A-375 [25]): 10.6%
- Activity (HeLa [26]): 22.36%
